Like-named read-outs stand apart in the source and are kept apart here. Marks after values point to notes of the source that are not given here.
Assays:
CYP2C19 [1] = target: T1, CYP2C19 (Homo sapiens, UniProt P33261); assay: clinical; settings: in vivo, 750 mg
[2] = steady-state CBD, healthy volunteers; result in words; cited from earlier work
CYP3A4/2C19 [3] = settings: result in words
CYP3A4 [4] = target: T2, CYP3A4 (Homo sapiens, UniProt P08684); assay: clinical; settings: in vivo, 750 mg
[5] = cited from earlier work; for Abdominal pain / Chromaturia / Diarrhea / Fatigue / Flatulence / Headache / Hepatic enzyme increased / Nausea / Somnolence: healthy volunteers
[6] = not given; remark: listed apart in the source
UGT1A9 = settings: in vitro; result in words; cited from earlier work
CYP3A4/2C19 [7] = assay: clinical; settings: human, in vivo, 750 mg
[8] = cited from earlier work
[9] = Other safety parameters for all six trials; type: in vivo, human; settings: result in words
In short: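 Safety was assessed in open-label, fixed-sequence phase 1 trials in healthy volunteers and in randomized, double-blind, placebo-controlled phase 2 trials in epilepsy patients. Assessments covered treatment-emergent adverse events, clinical laboratory evaluations, vital signs, 12-lead ECGs, physical examinations and the C-SSRS questionnaire. The safety population comprised subjects given at least one dose. In CYP3A4 trials, volunteers also needed at least one postdose assessment.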

[10] = result in words; cited from earlier work
UGT2B7 = settings: in vitro; result in words; cited from earlier work
CYP2C19 [11] = target: T1, CYP2C19; settings: human liver microsomes; result in words; cited from earlier work
CYP2C19 [12] = target: T1, CYP2C19
CYP3A4 [13] = target: T2, CYP3A4; settings: result in words
CYP3A4 [14] = target: T2, CYP3A4; settings: result in words, cited from earlier work
[15] = cited from earlier work; remark: listed apart in the source
[16] = trial 17075, healthy volunteers, N = 32
[17] = trial 1543, healthy volunteers, N = 77
[18] = trial 1543 groups 1 + 2 (DDI CLB), n = 27
[19] = trial 1543 groups 3 + 4 (DDI STP), n = 24
[20] = trial 1543 groups 5 + 6 (DDI VPA), n = 26
[21] = trial 17028, healthy volunteers, N = 16
[22] = trial 1447, patients with epilepsy, N = 28
[23] = trial 1447, patients with epilepsy, N = 34
[24] = trial 1428, patients with epilepsy, N = 16
[25] = trial 1428, patients with epilepsy, N = 20

T1 sequence (P33261 whole entry): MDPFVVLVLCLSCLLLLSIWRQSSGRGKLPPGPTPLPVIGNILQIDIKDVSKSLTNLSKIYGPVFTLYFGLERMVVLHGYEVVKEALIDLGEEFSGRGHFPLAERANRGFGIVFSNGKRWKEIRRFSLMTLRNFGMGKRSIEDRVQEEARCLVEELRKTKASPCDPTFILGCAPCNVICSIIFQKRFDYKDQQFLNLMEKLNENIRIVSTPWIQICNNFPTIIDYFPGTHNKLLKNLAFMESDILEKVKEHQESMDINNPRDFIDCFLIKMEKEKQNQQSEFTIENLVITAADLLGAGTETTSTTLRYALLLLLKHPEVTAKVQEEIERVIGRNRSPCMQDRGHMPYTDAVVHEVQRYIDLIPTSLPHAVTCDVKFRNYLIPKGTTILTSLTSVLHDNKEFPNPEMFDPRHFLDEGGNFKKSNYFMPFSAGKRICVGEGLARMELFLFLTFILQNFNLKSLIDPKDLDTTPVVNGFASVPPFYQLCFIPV
T2 sequence (P08684 whole entry): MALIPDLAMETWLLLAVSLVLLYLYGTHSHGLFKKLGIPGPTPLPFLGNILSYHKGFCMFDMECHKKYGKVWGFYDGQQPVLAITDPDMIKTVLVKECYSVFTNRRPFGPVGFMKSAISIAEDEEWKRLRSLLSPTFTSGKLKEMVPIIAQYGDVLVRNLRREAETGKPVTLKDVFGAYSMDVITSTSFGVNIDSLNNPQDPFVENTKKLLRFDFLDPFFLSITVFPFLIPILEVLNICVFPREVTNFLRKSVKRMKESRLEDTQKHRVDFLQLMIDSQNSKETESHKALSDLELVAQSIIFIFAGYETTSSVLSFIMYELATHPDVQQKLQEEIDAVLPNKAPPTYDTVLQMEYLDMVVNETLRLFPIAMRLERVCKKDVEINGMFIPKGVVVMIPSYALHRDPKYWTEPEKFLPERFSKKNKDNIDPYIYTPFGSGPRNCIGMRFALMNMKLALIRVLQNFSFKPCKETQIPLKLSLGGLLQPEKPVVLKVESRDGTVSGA

Compound: C=C(C)[C@@H]1CCC(C)=C[C@H]1c1c(O)cc(CCCCC)cc1O [CBD, cannabidiol]
- half-life (CYP2C19 [1]): 51.2 h
- AEs leading to withdrawal [16]: 0 (0) n (%)
- Abdominal pain [16]: 2 (6) n (%)
- Chromaturia [16]: 0 (0) n (%)
- Death [16]: 0 (0) n (%)
- Diarrhea [16]: 3 (9) n (%)
- Fatigue [16]: 2 (6) n (%)
- Flatulence [16]: 0 (0) n (%)
- Headache [16]: 6 (19) n (%)
- Hepatic enzyme increased [16]: 0 (0) ^c n (%)
- Nausea [16]: 2 (6) n (%)
- Patient with at least 1 AE [16]: 20 (63) n (%)
- Serious AEs [16]: 0 (0) n (%)
- Severe AEs [16]: 0 (0) n (%)
- Somnolence [16]: 3 (9) n (%)
- healthy volunteers reporting AEs (trial 17075, overall, 32 subjects, CBD as two single doses): 63%
- healthy volunteers reporting AEs (trial 17075 FLU arm, overall, of 16): 44%
- healthy volunteers reporting AEs (trial 17075 ITC arm, overall, of 16): 81%
- effect of concomitant STP on exposure [2]: no effect
- effect of concomitant VPA on exposure [2]: did not affect
- t ½ with concomitant RIF (CYP3A4/2C19 [3]): unaffected
- half-life (CYP3A4 [4]): 56.8 h
- AEs leading to withdrawal [5, 17]: 6 (8) n (%)
- Death [5, 17]: 0 (0) n (%)
- Patient with at least 1 AE [5, 17]: 72 (94) n (%)
- Serious AEs [5, 17]: 0 (0) n (%)
- Severe AEs [5, 17]: 2 (3) n (%)
- subjects who experienced an AE of rash ([5]; trial 1543, of 77, early in the trial): 12%
- healthy volunteers who experienced an AE ([5]; trial 1543, of 77): 94%
- elevations in transaminase levels as AEs or laboratory evaluations ([5]; trial 1543, result in words): no reports
- Abdominal pain [5, 18]: 7 (26) n (%)
- Chromaturia [5, 18]: 0 (0) n (%)
- Diarrhea [5, 18]: 7 (26) n (%)
- Fatigue [5, 18]: 14 (52) n (%)
- Flatulence [5, 18]: 0 (0) n (%)
- Headache [5, 18]: 13 (48) n (%)
- Hepatic enzyme increased [5, 18]: 0 (0) n (%)
- Nausea [5, 18]: 8 (30) n (%)
- Somnolence [5, 18]: 5 (19) n (%)
- Abdominal pain [5, 19]: 7 (29) n (%)
- Chromaturia [5, 19]: 0 (0) n (%)
- Diarrhea [5, 19]: 13 (54) n (%)
- Fatigue [5, 19]: 8 (33) n (%)
- Flatulence [5, 19]: 6 (25) n (%)
- Headache [5, 19]: 9 (38) n (%)
- Hepatic enzyme increased [5, 19]: 0 (0) n (%)
- Nausea [5, 19]: 6 (25) n (%)
- Somnolence [5, 19]: 8 (33) n (%)
- Abdominal pain [5, 20]: 7 (27) n (%)
- Chromaturia [5, 20]: 0 (0) n (%)
- Diarrhea [5, 20]: 15 (58) n (%)
- Fatigue [5, 20]: 14 (54) n (%)
- Flatulence [5, 20]: 1 (4) n (%)
- Headache [5, 20]: 8 (31) n (%)
- Hepatic enzyme increased [5, 20]: 0 (0) n (%)
- Nausea [5, 20]: 8 (31) n (%)
- Somnolence [5, 20]: 7 (27) n (%)
- elevation in AST levels observed ([6]; trial 17028): four
- elevations in alanine aminotransferase levels observed ([6]; trial 17028): three
- AEs leading to withdrawal [6, 21]: 2 (13) n (%)
- Abdominal pain [6, 21]: 2 (13) n (%)
- Chromaturia [6, 21]: 0 (0) n (%)
- Death [6, 21]: 0 (0) n (%)
- Diarrhea [6, 21]: 6 (38) n (%)
- Fatigue [6, 21]: 3 (19) n (%)
- Flatulence [6, 21]: 0 (0) n (%)
- Headache [6, 21]: 4 (25) n (%)
- Hepatic enzyme increased [6, 21]: 4 (25) n (%)
- Nausea [6, 21]: 2 (13) n (%)
- Patient with at least 1 AE [6, 21]: 15 (94) n (%)
- Serious AEs [6, 21]: 0 (0) n (%)
- Severe AEs [6, 21]: 0 (0) n (%)
- Somnolence [6, 21]: 5 (31) n (%)
- healthy volunteers with elevations in transaminase levels reported as AEs ([6]; trial 17028, of 16): 25%
- healthy volunteers reporting AEs ([6]; trial 17028, of 16, CBD as multiple doses): 94%
- inhibition of UGT1A9 (UGT1A9): potently inhibits
- half-life (CYP3A4/2C19 [7]): 32.5 h
- patients with epilepsy reporting AEs ([8]; trial 1447, of 34): 68%
- Abdominal pain [8, 22]: 0 (0) n (%)
- Chromaturia [8, 22]: 0 (0) n (%)
- Diarrhea [8, 22]: 16 (57) n (%)
- Fatigue [8, 22]: 3 (11) n (%)
- Flatulence [8, 22]: 0 (0) n (%)
- Headache [8, 22]: 0 (0) n (%)
- Hepatic enzyme increased [8, 22]: 0 (0) ^e n (%)
- Nausea [8, 22]: 4 (14) n (%)
- Somnolence [8, 22]: 1 (4) n (%)
- AEs leading to withdrawal [8, 23]: 2 (6) n (%)
- Death [8, 23]: 0 (0) n (%)
- Patient with at least 1 AE [8, 23]: 23 (68) n (%)
- Serious AEs [8, 23]: 2 (6) n (%)
- Severe AEs [8, 23]: 1 (3) n (%)
- elevations in transaminase levels reported as AEs ([8]; trial 1447): three
- instances that met Hy’s law criteria for potential drug‐induced liver injury [9]: no instances
- suicidal ideation or behavior by C‐SSRS [9]: No suicidal ideation or behavior
- PPB when VPA and CBD are combined in vitro [10]: not affected
- inhibition of UGT2B7 (UGT2B7): potently inhibits
- inhibition of CYP2C19 (CYP2C19 [11]): potently inhibits
- clearance with concomitant FLU (CYP2C19 [12]; result in words): not affected
- t ½ with concomitant FLU (CYP2C19 [12]; result in words): not affected
- increase in AUCtau with concomitant steady‐state FLU (CYP2C19 [12]; single dose of CBD): 21%
- increase in C max with concomitant steady‐state FLU (CYP2C19 [12]; single dose of CBD): 24%
- clearance with concomitant ITC (CYP3A4 [13]): unaffected
- effect of concomitant steady‐state ITC on exposure (CYP3A4 [13]): did not affect
- t ½ with concomitant ITC (CYP3A4 [13]): unaffected
- inhibition of CYP3A4 (CYP3A4 [14]; human liver microsomes): potently inhibits
- inhibition of CYP3A4 (CYP3A4 [14]; in vitro data): potent inhibitor
- patients with epilepsy reporting AEs ([15]; trial 1428, of 20): 75%
- Abdominal pain [15, 24]: 1 (6) n (%)
- Chromaturia [15, 24]: 0 (0) n (%)
- Diarrhea [15, 24]: 6 (38) n (%)
- Fatigue [15, 24]: 1 (6) n (%)
- Flatulence [15, 24]: 0 (0) n (%)
- Headache [15, 24]: 1 (6) n (%)
- Hepatic enzyme increased [15, 24]: 0 (0) ^d n (%)
- Nausea [15, 24]: 3 (19) n (%)
- Somnolence [15, 24]: 2 (13) n (%)
- AEs leading to withdrawal [15, 25]: 1 (5) n (%)
- Death [15, 25]: 0 (0) n (%)
- Patient with at least 1 AE [15, 25]: 15 (75) n (%)
- Serious AEs [15, 25]: 1 (5) n (%)
- Severe AEs [15, 25]: 1 (5) n (%)
